Tests used:
Assay type in all cases: functional, Canis lupus familiaris
[1] = tested on: Canis familiaris; assay: Compound was tested for inotropic activity by measuring the concentration required to increase heart rate by 15% in the anesthetized dog after intravenous administration
Method in brief: (§1)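 Anesthetized dogs, one compound per animal, stabilized at least 30 min after surgery. Contractile force from a Walton-Brodie strain gauge arch sutured to the left ventricle, heart rate from lead II EKG, aortic pressure via femoral cannula. Readings at 5- to 10-min intervals before and after iv injection of at least three doses, with return to baseline between doses. Equieffective doses extrapolated from dose-response curves; means with 95% confidence intervals.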

[2] = tested on: Canis familiaris; assay: Compound was tested for inotropic activity by measuring the concentration required to mean blood pressure by 20% in the anesthetized dog after intravenous administration; method in brief: as §1
[3] = tested on: Canis familiaris; assay: Compound was tested for inotropic activity by measuring the concentration required to increase cardiac contractile force by 30% in the anesthetized dog after intravenous administration; method in brief: as §1

Row | Structure (SMILES) | Equieffective dose [1] [mg/kg] | Equieffective dose [2] [mg/kg] | Equieffective dose [3] [mg/kg]
1 | Cc1[nH]c(O)nc1C(=O)c1ccncc1 | 3.37 | 2.58 | 0.13
2 | Cc1[nH]c(O)nc1C(=O)c1cccnc1 | >3 | >3 | 0.64
3 | CCc1[nH]c(O)nc1C(=O)c1cc[n+]([O-])cc1 | >1 | >1 | >1
4 | CCc1[nH]c(O)nc1C(=O)c1cccnc1Cl | >3 | >3 | 0.31
5 | Cc1[nH]c(O)nc1C(=O)c1ccccn1 | 3.29 | 1.91 | 1.57
6 | Cc1[nH]c(O)nc1C(=O)c1cccnc1Cl | 5.1 | >10 | 0.47
7 | CCc1[nH]c(O)nc1C(=O)c1cccnc1 | >3 | >3 | 0.22
8 | CCCc1[nH]c(O)nc1C(=O)c1ccncc1 | 3.38 | >3 | 1.7
9 | CCc1[nH]c(O)nc1C(=O)c1cnccc1Cl | 11.8 | 7.03 | 0.56
10 | CCc1[nH]c(O)nc1C(=O)c1ccccn1 | 0.83 | >3 | 0.2
11 | CCc1[nH]c(=O)[nH]c1C(=O)c1ccncc1 [PIROXIMONE] | 0.42 | 1.7 | 0.07

Source: ChEMBL document CHEMBL1123189, “4-Aroyl-1,3-dihydro-2H-imidazol-2-ones: a new class of cardiotonic agents. 2. Effect of 4-pyridoyl substituents and related compounds” (1986)
